hERG protect: shields human hERG channel from block by proarrhythmic agents | 310,000 compounds, 0.51% hits | CHO-hERG, FluxOR thallium flux, dofetilide IC70 present | AID 1511 | activation (rescue from dofetilide block), less the hit threshold, % at 10 µM | Q12809;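 active = activation above the mean of controls blocked by dofetilide plus 5 SD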;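 also: thallium influx through hERG after potassium depolarization seen as dye fluorescence rise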
KCNQ1 block: inhibitors of human KCNQ1 potassium channel | B-score at 10 µM | 310,000 compounds, 1.3% hits | P51787 | AID 2642 | CHO-K1 KCNQ1, FluxOR thallium flux fluorescence; active compounds read high;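 active = compounds whose thallium flux B-score, printed positive for inhibition, exceeds three library SD while starting fluorescence stays within three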;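 also: channel opened by potassium depolarization with thallium stimulus after 20 min compound exposure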
Kir21 block: blocks the mouse Kir2.1 inward-rectifier potassium channel | P35561 | HEK293-Kir2.1, FluxOR thallium flux fluorescence; active compounds read low | B-score at 10 µM | 310,000 compounds, 0.85% hits;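 active = fluorescence ratio B-score at or below minus 3 SD of library scores, with starting-brightness B-score within 2 SD, cut at about -4.2 in these data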;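 also: channel flux triggered by added potassium and thallium sulfate stimulus; B-score of peak minus minimum fluorescence over baseline after thallium stimulus; more negative B-score means stronger Kir2.1 block with less thallium influx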
KCNK9 block: blocks the human KCNK9 two-pore domain potassium channel; B-score at 10 µM; 310,000 compounds, 1.2% hits; AID 488922; HEK293 KCNK9, FluxOR thallium flux fluorescence; active compounds read low; Q9NPC2;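 active = ratio B-score over 3 SD below the library mean, with starting fluorescence within 5 SD of its mean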;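 also: negative B-score means less thallium flux so channel inhibition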
KCNK3 block: human KCNK3 channel inhibition, primary screen; 340,000 compounds, 0.84% hits; AID 602410; B-score at 10 µM; CHO-KCNK3 thallium flux, FluxOR fluorescence; active compounds read low;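 active = B-score under library mean minus 4 SD, starting fluorescence ratio at most library mean plus 5 SD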;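 also: more negative B-score means stronger inhibition of thallium flux through KCNK3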
KCNQ1 pot: potentiators or activators of human KCNQ1 potassium channel | P51787 | CHO-K1 KCNQ1, thallium flux FluxOR fluorescence; active compounds read high | B-score at 10 µM | 310,000 compounds, 0.35% hits | AID 2648;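 active = fluorescence ratio B-score, a plate-corrected score, at least three library SD, with initial intensity B-score within 5 SD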
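Test system: CHO-K1 cells stably expressing KCNQ1 / Medium: assay buffer / Also added: depolarizing K+/Tl+ stimulus, K2SO4 and Tl2SO4 each 12.5 mM in 5x stock / Incubation: 90 min dye loading and 20 min compound exposure, both at room temperature / Signal: thallium influx via FluxOR fluorescence, kinetic imaging / Evaluation: B score of baseline-normalized fluorescence ratio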
Starred values were filed as active, the others as inactive; i = inactive; . = no result given. This is a sample that favours compounds with a hit; in the whole collection about 3.7% have one here.

SMILES | hERG protect | KCNQ1 block | Kir21 block | KCNK9 block | KCNK3 block | KCNQ1 pot
COc1ccc(/C=N/Nc2cc(C)nc3ccccc23)cc1 | -16.9 | i | -6.62* | i | i | i
Cc1noc(C)c1CN(C(=S)NC(C)C)c1ccccc1 | -10.6 | i | -6.46* | i | i | i
Cc1cc(OCC(=O)NNC(=S)NC(=O)c2ccc(Br)o2)ccc1Cl | -9.8 | i | -0.63 | i | i | 33*
O=C(NC1CCCCC1)N1CCC(n2cnc3ccccc32)CC1 | 6.2* | i | 0.64 | i | i | i
CCC(=O)N1CCc2cc(Br)c(S(=O)(=O)CCC(=O)NCCc3ccccc3)cc21 | . | . | . | . | i | .
COCCN1C(=O)Cc2c1nc(N)c1c(N)nc(N3CCN(c4ccc(F)cc4)CC3)c(C#N)c21 | -14.9 | i | 0.4 | i | i | i
Cc1c(C(=O)N2CCN(c3ccccc3)CC2)sc2ncnc(N3CCN(c4ccccn4)CC3)c12 | -4.8 | i | -0.25 | i | i | i
C/C(=N\NC(=O)C1COc2ccccc2O1)c1ccc(N2CCOCC2)cc1 (centres undefined) | 5.6* | i | 0.04 | i | i | 30*
CCN(CC)c1ccc2cc(S(=O)(=O)c3ccc(Cl)cc3)c(=O)oc2c1 | -8.1 | 10* | -1.57 | i | i | i
Cc1ccc(SCCNC(=S)Nc2cc(C)ccc2C)cc1 | -11.1 | i | -2.18 | i | i | i
COc1cccc(-c2cc(C(=O)NCc3cccs3)no2)c1 | -6.9 | i | 0.79 | i | i | i
COc1ccccc1NC(=O)CCSc1ccc(C)cc1 | -17.2 | i | -1.46 | i | i | i
Cc1sc2ncnc(NC3CCN(Cc4ccccc4)CC3)c2c1C | -27.6 | i | -5.49* | i | i | i
CN(C)CC/C=C1/c2cc(F)ccc2CSc2ccc(F)cc21 | -10.5 | i | -2.4 | i | i | i
CCn1c(O)c(N=NC(=S)NCC2CCCO2)c2ccccc21 (centres undefined) | 6.3* | i | 0.16 | i | i | i
CCC(C)c1ccc(S(=O)(=O)N2CCN(C(=O)c3ccc(Cl)c(S(=O)(=O)N4CCOCC4)c3)CC2)cc1 (centres undefined) | . | . | . | . | -9.65* | .
Clc1ccc(CONc2ncnc3nonc23)c(Cl)c1 | -25.3 | 7* | -1.59 | i | i | i
Clc1ccc(/C=C\c2nccc3c2[nH]c2ccccc23)cc1 | -19.3 | i | 1.58 | i | i | i
CN(C)S(=O)(=O)c1cccc(COC(=O)c2cccnc2Cl)c1 | -7.6 | i | -1.22 | i | i | i
CCc1cc(C(=O)N(CCCOC)c2c(N)n(Cc3ccccc3)c(=O)[nH]c2=O)sc1C | -14.9 | i | -0.16 | i | i | i
COc1ccc(-c2csc3nc[nH]c(=O)c23)cc1OC | -2.6 | i | -0.48 | i | i | i
Cc1c(C(=O)OCC(=O)N2CC(=O)Nc3ccccc32)oc2ccc(Br)cc12 | 7.2* | i | 0.21 | i | i | i
O=C(Nc1cccc([N+](=O)[O-])c1)Nc1cccs1 | -31.9 | 8* | 1.19 | i | i | i
O=Cc1ccnc(-c2ccc(OC(=O)c3ccco3)cc2)n1 | -18.5 | i | -5.41* | i | i | i
Cc1ccc(S(=O)(=O)c2nc(Cc3ccccc3)oc2N2CCOCC2)cc1 | . | . | . | . | i | .
CCN(CCC(=O)Nc1ccc(Br)c(C)c1)Cc1ccccc1 | -8.1 | 8* | -5.67* | i | i | i
Cc1c2ccccc2cc[n+]1CCCS(=O)(=O)[O-] | -10.4 | i | 0.3 | i | i | i
COc1cc(CSC)nc(-c2ccccc2)n1 | -6.4 | i | 0.34 | i | i | i
CN1CCN(C(CNC(=O)Nc2ccc(Cl)cc2)c2ccc(F)cc2)CC1 (centres undefined) | -11.4 | 6* | -0.96 | i | i | i
Clc1ccc2c(N/N=C/c3cccc(Br)c3)ccnc2c1 | -3.3 | 9* | -0.73 | i | i | i

Screening results deposited in PubChem BioAssay by Johns Hopkins Ion Channel Center.
